Experimental data: ChEMBL document CHEMBL1156455, “Interaction between HIV-1 Rev and integrase proteins: a basis for the development of anti-HIV peptides” (J Biol Chem, 2007)
The source made the active and inactive calls. The calls are words filed in the database; no cut-off is given here.

Experiments:
[1] = target: T1, Human immunodeficiency virus type 1 integrase (Human immunodeficiency virus 1, UniProt Q7ZJM1); assay: Binding affinity to HIV1 integrase by fluorescence anisotrophy
Procedure, shortened: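 Fluorescein-labelled peptide (final 0.05 to 0.1 µM) in 20 mM Tris pH 7.4 at 10 °C; 100 µM IN (taken as monomer) titrated in 20 steps of 10 µl at 15-min intervals. Anisotropy read at ex 480/em 530 nm after each addition; data fitted to Hill equation for Ka (Kd = 1/Ka).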

[2] = tested on: Human immunodeficiency virus 1; assay: Inhibition of HIV1 delta env/VSV-G replication in human sup T1 T-lymphoid […] cells assessed as inhibition of total viral DNA at 12.5 uM after 2 hrs by RT-PCR; format: functional, organism-based
Procedure, shortened: (§1)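 Sup T1 cells pretreated 2 h with 12.5 µM peptide or 2 µM azidothymidine, then infected with HIV-1 Δenv/VSV-G at m.o.i. 2 for 6 h. Gag and Nef DNA amplified by PCR from 10 ng total cell DNA, 29 cycles.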

[3] = target: Human immunodeficiency virus type 1 integrase (Human immunodeficiency virus 1) (UniProt Q7ZJM1); assay: Inhibition of recombinant HIV1 integrase strand transfer activity
Chain of Human immunodeficiency virus type 1 integrase (Human immunodeficiency virus 1) (Q7ZJM1 as listed by the source): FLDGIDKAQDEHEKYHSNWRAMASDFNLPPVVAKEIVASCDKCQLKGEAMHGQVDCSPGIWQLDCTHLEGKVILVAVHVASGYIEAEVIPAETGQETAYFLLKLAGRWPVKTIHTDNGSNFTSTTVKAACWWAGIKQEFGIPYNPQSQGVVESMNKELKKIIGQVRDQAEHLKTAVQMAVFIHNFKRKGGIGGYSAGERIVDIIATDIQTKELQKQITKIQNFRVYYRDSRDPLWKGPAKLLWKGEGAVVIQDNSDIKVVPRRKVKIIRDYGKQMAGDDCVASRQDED
Procedure, shortened: (§2)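 IN (0.8 µM) incubated with peptides; 3'-end processing or strand-transfer activity followed on labelled gel-purified oligonucleotide substrates by gel size shift or specific cleavage.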

[4] = target: Human immunodeficiency virus type 1 integrase (Human immunodeficiency virus 1) (UniProt Q7ZJM1); assay: Inhibition of recombinant HIV1 integrase 3'-end processing activity; procedure, shortened: as §2
[5] = tested on: Human immunodeficiency virus 1; assay: Inhibition of HIV1 delta env/VSV-G replication in human sup T1 T-lymphoid […] cells assessed as inhibition of viral DNA integration by RT-PCR; format: functional, organism-based
Procedure, shortened: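 Sup T1 cells pretreated 2 h with peptide, infected with HIV-1 Δenv/VSV-G at m.o.i. 2 for 24 h. Integrated DNA quantified by two-round Alu-LTR PCR (12 cycles, then 50 real-time cycles) against an HXB2 plasmid standard curve (5 ng to 0.25 fg), quadruplicate samples.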

[6] = target: Human immunodeficiency virus type 1 integrase (Human immunodeficiency virus 1) (UniProt Q7ZJM1); assay: (§3) Inhibition of HIV1 integrase by quantitative ELISA
Procedure, shortened: (§4)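 Overall integration reaction: 390 nM IN preincubated 10 min with peptide, then 1 µM biotin/digoxigenin-labelled duplex oligonucleotide in 20 mM Hepes pH 7.5, 10 mM MgCl2, 10 mM DTT, 10% Me2SO, 5% PEG-8000, 0.1 mg/ml BSA for 1 h at 37 °C. Stopped with EDTA/NaCl/salmon sperm DNA buffer; product read by immunoassay on avidin-coated plates.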

[7] = target: Human immunodeficiency virus type 1 integrase (Human immunodeficiency virus 1) (UniProt Q7ZJM1); assay: Inhibition of HIV1 integrase by qualitative integration assay system; procedure, shortened: as §2
[8] = tested on: Human immunodeficiency virus 1; assay: Inhibition of HIV1 replication in human TZM-bl cells assessed as beta-galactosidase activity at 2.5 uM; format: functional
Procedure, shortened: (§5)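 TZM-bl cells carrying TAR-driven β-galactosidase, incubated with peptides, then infected with HIV-1 in 20 µg/ml DEAE-dextran. Cells fixed 2 days post-infection, stained with X-gal, and blue cells counted by light microscopy.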

[9] = tested on: Human immunodeficiency virus 1; assay: Inhibition of HIV1 replication in human T-lymphoid H9 cells assessed as decrease in viral p24 level; format: functional, organism-based
Procedure, shortened: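 H9 cells pretreated 2 h with peptide, infected with wild-type HIV-1 (HXB2, from transfected HEK293T) at m.o.i. 0.1 for 1 h at 37 °C, washed, cultured 10 days; p24 measured by capture immunoassay.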

[10] = tested on: Human immunodeficiency virus 1; assay: Inhibition of HIV1 delta env/VSV-G replication in human sup T1 T-lymphoid […] cells assessed as inhibition of total viral DNA at 2 uM after 2 hrs by RT-PCR; format: functional, organism-based; procedure, shortened: as §1
[11] = target: T1, Human immunodeficiency virus type 1 integrase; assay: as §3; procedure, shortened: as §4
[12] = tested on: Human immunodeficiency virus 1; assay: Inhibition of HIV1 replication in human TZM-bl cells assessed as beta-galactosidase activity; format: functional, organism-based; procedure, shortened: as §5

T1 sequence (Q7ZJM1 whole entry): as the sequence (Q7ZJM1 as listed by the source) above

## CC[C@H](C)[C@H](NC(=O)[C@H](CC(C)C)NC(=O)[C@H](CCCNC(=N)N)NC(=O)[C@@H](NC(=O)[C@@H](NC(=O)[C@H](CCCCN)NC(=O)[C@H](CC(C)C)NC(=O)[C@H](CC(C)C)NC(=O)[C@H](CCC(=O)O)NC(=O)[C@H](CCC(=O)O)NC(=O)[C@H](CC(=O)O)NC(=O)[C@H](CO)NC(=O)[C@H](CC(=O)O)NC(=O)CNC(=O)[C@H](CO)NC(=O)[C@H](CCCNC(=N)N)NC(=O)CNC(=O)[C@H](C)NC(=O)[C@@H](N)CCSC)[C@@H](C)O)C(C)C)C(=O)N[C@@H](CCCCN)C(=O)N[C@@H](Cc1ccccc1)C(=O)N[C@@H](CC(C)C)C(=O)N[C@@H](Cc1ccc(O)cc1)C(=O)N[C@@H](CCC(N)=O)C(=O)N[C@@H](CO)C(=O)N[C@@H](CC(N)=O)C(=O)N1CCC[C@H]1C(=O)N1CCC[C@H]1C(=O)N1CCC[C@H]1C(=O)N[C@@H](CO)C(=O)O
[1]
  Kd: 6.5 µM
[2]
  Activity: inactive

## CC[C@H](C)[C@H](NC(=O)[C@H](CC(C)C)NC(=O)[C@H](CCCNC(=N)N)NC(=O)[C@@H](NC(=O)[C@@H](NC(=O)[C@H](CCCCN)NC(=O)[C@@H](N)CC(C)C)[C@H](C)O)C(C)C)C(=O)N[C@@H](CCCCN)C(=O)N[C@@H](Cc1ccccc1)C(=O)N[C@@H](CC(C)C)C(=O)N[C@@H](Cc1ccc(O)cc1)C(=O)N[C@@H](CCC(N)=O)C(=O)N[C@@H](CO)C(=O)N[C@@H](CC(N)=O)C(=O)N1CCC[C@H]1C(=O)O
[3]
  Activity: Active
[4]
  Activity: Active
[5]
  Activity: Active

## CC[C@H](C)[C@H](NC(=O)[C@H](CO)NC(=O)[C@H](Cc1c[nH]c2ccccc12)NC(=O)[C@@H](NC(=O)[C@H](CCCNC(=N)N)NC(=O)CNC(=O)[C@H](CO)NC(=O)[C@@H]1CCCN1C(=O)[C@H](CO)NC(=O)[C@@H](NC(=O)[C@H](CCCNC(=N)N)NC(=O)[C@H](Cc1ccc(O)cc1)NC(=O)[C@H](CC(C)C)NC(=O)CNC(=O)[C@@H](N)CC(C)C)[C@H](C)O)[C@@H](C)CC)C(=O)O
[6]
  Activity: Active
[7]
  Activity: inactive
[8]
  Activity: inactive
[9]
  Activity: inactive

## CSCC[C@H](N)C(=O)N[C@@H](C)C(=O)NCC(=O)N[C@@H](CCCNC(=N)N)C(=O)N[C@@H](CO)C(=O)NCC(=O)N[C@@H](CC(=O)O)C(=O)N[C@@H](CO)C(=O)N[C@@H](CC(=O)O)C(=O)N[C@@H](CCC(=O)O)C(=O)N[C@@H](CCC(=O)O)C(=O)N[C@@H](CC(C)C)C(=O)N[C@@H](CC(C)C)C(=O)N[C@@H](CCCCN)C(=O)N[C@H](C(=O)O)[C@@H](C)O
[3]
  Activity: inactive
[4]
  Activity: inactive

## Cc1cn([C@H]2C[C@H](N=[N+]=[N-])[C@@H](CO)O2)c(=O)[nH]c1=O
[10]
  Activity: Active

## H-DEELLKTVRLIKFLY-OH
[3]
  Activity: Active
[4]
  Activity: Active

## H-FRKLIYLTKVL-OH
[6]
  Activity: Active
[7]
  Activity: inactive
[8]
  Activity: inactive
[9]
  Activity: inactive

## H-FVSTHFSVPASPWLLLIDIV-OH
[1]
  Kd: 7.5 µM

## H-GWILSTYLGRPAEPV-OH
[3]
  Activity: inactive

## H-LKTVRLIKFLY-OH [LKTVRLIKFLY]
[1]
  Kd: 2.8 µM
[3]
  Activity: Active
[4]
  Activity: Active
[11]
  IC50: 25 µM
[8]; Human immunodeficiency virus 1, TZM-bl
  inhibition at 2.5 µM: 70%
[9]
  Activity: Active
[2]
  Activity: inactive
[12]
  Activity: Dose-dependent effect

## H-QRQIRSISGWILSTY-OH
[3]
  Activity: Active
[4]
  Activity: Active

## H-QRQIRSISGWILSTYLGRPAEPVPLQ-OH
[1]
  Kd: 11.2 µM

## H-RLIKFLYQSNPPPSP-OH
[3]
  Activity: inactive
[4]
  Activity: inactive

## H-RSISGWILSTYLGRP-OH
[1]
  Kd: 6.9 µM
[3]
  Activity: Active
[4]
  Activity: Active
[11]
  IC50: 25 µM
[8]
  Activity: Active
[9]
  Activity: Active
[5]
  Activity: Active
[2]
  Activity: inactive
[12]
  Activity: Dose-dependent effect

## H-SGDSDEELLKTVRLI-OH
[3]
  Activity: inactive
[4]
  Activity: Active

## H-STYLGRPAEPVPLQL-OH
[3]
  Activity: inactive
[4]
  Activity: inactive

## H-WRERQRQIRSISGWI-OH
[3]
  Activity: inactive
[4]
  Activity: inactive
